Calls of active or inactive are those of the source. The rule behind the calls is not given here.
Experiments:
[1] = Cmax in Balb/c mouse at 10 mg/kg, po measured up to 24 hrs by LC-MS/MS analysis; type: ADME, organism-based; set-up: route oral, dose 10 mg/kg, time <=24; settings: in vivo
How it was run: (§1)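 Male Balb/c mice, not fasted, food and water ad libitum; single oral dose. Tail-vein blood into heparinized tubes at 0.5, 1, 3, 5, 7, 9 and 24 h, stored at −80 °C. Whole blood protein-precipitated with acetonitrile containing internal standard, analyzed by LC−MS/MS (LOQ 2 ng/mL). Parameters by noncompartmental analysis with curve stripping. Mean of three mice per point.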

[2] = Half life in Balb/c mouse at 3 mg/kg, iv measured up to 24 hrs by LC-MS/MS analysis; type: ADME, organism-based; settings: in vivo
How it was run: (§2)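 Intravenous dosing in male Balb/c mice, fed ad libitum. Tail-vein blood sampled into heparinized tubes at 0.17, 0.5, 1, 3, 5, 7, 9 and 24 h, frozen at −80 °C. Blood extracted by acetonitrile protein precipitation with internal standard; LC−MS/MS quantitation, LOQ 2 ng/mL. Noncompartmental analysis based on curve stripping.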

[3] = Tmax in Balb/c mouse at 10 mg/kg, po measured up to 24 hrs by LC-MS/MS analysis; type: ADME, organism-based; settings: in vivo; how it was run: as §1
Plasmodium falciparum [4] = assay: Antimalarial activity against asexual blood stage drug-sensitive Plasmodium falciparum NF54 infected in erythrocytes assessed as reduction in parasitemia incubated up to 72 hrs by [3H]hypoxanthine incorporation assay; type: functional, organism-based
How it was run: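 [³H]-Hypoxanthine incorporation assay (modified) on asexual blood-stage P. falciparum in vitro. IC₅₀ values are means of ≥2 independent experiments.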

[5] = Resistance index, ratio of IC50 for antimalarial activity against asexual blood stage multi drug-resistant Plasmodium falciparum K1 to IC50 for antimalarial activity against asexual blood stage drug-sensitive Plasmodium falciparum NF54; type: functional
How it was run: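 Resistance index is IC₅₀(K1)/IC₅₀(NF54). Both IC₅₀s came from the [³H]-hypoxanthine incorporation assay, as means of ≥2 independent experiments.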

Plasmodium falciparum [6] = assay: Antiplasmodial activity against […] Plasmodium falciparum NF54 early gametocytes transfected with GFP-Luc […] at 5 uM incubated for 48 hrs by microscopy based luciferase reporter gene assay relative to control; type: functional
How it was run: (§3)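 NF54-Pfs16-GFP-Luc gametocytes, assays set up day 5 (early, stage II/III) or day 10 (late, stage IV/V). Culture at 2−3% gametocytemia, 1.5% hematocrit, 48 h drug exposure at 37 °C under 90% N₂/5% O₂/5% CO₂. Lysates mixed with luciferin; bioluminescence read with 10 s integration. Dual-point: one biological repeat in technical triplicate. Methylene blue (5 μM) reference.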

Plasmodium falciparum [7] = assay: Antiplasmodial activity against […] Plasmodium falciparum NF54 early gametocytes transfected with GFP-Luc […] incubated for 48 hrs by microscopy based luciferase reporter gene assay relative to control; type: functional, organism-based; settings: NF54, 48 h
How it was run: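 Transgenic NF54-Pfs16-GFP-Luc gametocytes, read by luciferase reporter. Early assays were set up on day 5 (50% stage II/50% stage III) and late assays on day 10 (40% stage IV/60% stage V). Luciferin was added to lysates at room temperature and bioluminescence read. Methylene blue (5 μM) was the reference. Single-point screens at 1 and 5 μM used n=1 in technical triplicate. IC₅₀ came from a normalized nonlinear fit, n≥3 in triplicate.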

Plasmodium falciparum [8] = assay: Antiplasmodial activity against […] Plasmodium falciparum NF54 late gametocytes transfected with GFP-Luc […] at 1 uM incubated for 48 hrs by microscopy based luciferase reporter gene assay relative to control; type: functional; how it was run: as §3
[9] = Metabolic stability in rat liver microsomes assessed as compound remaining at 1 uM incubated for 30 mins by LC-MS/MS analysis; type: ADME, Microsome; settings: read-out: Stabilty
How it was run: (§4)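 Single-point design: 1 μM compound with 0.4 mg/mL liver microsomes in 0.1 M phosphate buffer pH 7.4 for 30 min. Quenched with ice-cold acetonitrile containing carbamazepine internal standard, centrifuged, analyzed by LC−MS/MS. Percent remaining from internal-standard-corrected peak areas at 30 min versus 0 min. Propranolol, midazolam and MMV390048 as controls.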

[10] = Metabolic stability in human liver microsomes assessed as compound remaining at 1 uM incubated for 30 mins by LC-MS/MS analysis; type: ADME, Microsome; settings: read-out: Stabilty; how it was run: as §4
[11] = Kinetic solubility of the compound in pH 6.5 incubated for 24 hrs by HPLC-DAD analysis; type: physicochemical; settings: buffer, read-out: Kinetic_solubility
How it was run: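 Miniaturized shake-flask method. 10 mM DMSO stock dried down, phosphate buffer pH 6.5 added, shaken 24 h at 25 °C. Centrifuged 3500g for 15 min; supernatant analyzed by HPLC-DAD against 10−220 μM DMSO calibration curve. Reserpine, hydrocortisone and MMV390048 as controls.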

Plasmodium berghei = assay: Antimalarial activity against GFP-transfected Plasmodium berghei ANKA infected in NMRI mouse model assessed as reduction in parasitemia at 50 mg/kg, po dosed 4 times relative to control; type: functional; set-up: scale not given: the % may be the effect or the level left
How it was run: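 Mice (n = 3) infected with GFP-transfected P. berghei ANKA. Compound in 70% Tween-80/30% ethanol, diluted 10-fold in water, given orally at 4, 24, 48 and 72 h post-infection. Blood taken day 4 (96 h); parasitemia by flow cytometry, detection limit 0.1%. Activity = difference in mean % parasitemia between control and treated, as % of control.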

[12] = Clearance in Balb/c mouse at 3 mg/kg, iv measured up to 24 hrs by LC-MS/MS analysis; type: ADME, organism-based; settings: in vivo; how it was run: as §2
[13] = Volume of distribution in Balb/c mouse at 3 mg/kg, iv measured up to 24 hrs by LC-MS/MS analysis; type: ADME, organism-based; settings: in vivo; how it was run: as §2
[14] = Volume of distribution at steady state in Balb/c mouse at 3 mg/kg, iv measured up to 24 hrs by LC-MS/MS analysis; type: ADME, organism-based; settings: in vivo, read-out: Vdss; how it was run: as §2
[15] = AUC (0 to t) in Balb/c mouse at 3 mg/kg, iv measured up to 24 hrs by LC-MS/MS analysis; type: ADME, organism-based; set-up: dose 3 mg/kg, time <=24; settings: in vivo; how it was run: as §2
Hemozoin [16] = assay: Inhibition of Beta-hematin in early ring stage Plasmodium falciparum parasitized red blood cells assessed as hemozoin formation formation after 32 hrs by Giemsa staining based haemocytometric counting method
Hemozoin [17] = assay: Inhibition of beta-hematin formation […] incubated for 5 hrs by NP40 detergent-mediated assay
How it was run: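 Cell-free β-hematin formation assay in NP-40 (305.5 μM) lipid-mimic medium. Compounds from 20 mM stock serially diluted across wells, in duplicate. Hematin suspended in 1 M acetate buffer pH 4.8; plates incubated ~5 h at 37 °C. Then pyridine solution (with HEPES pH 7.4) and acetone added; absorbance at 405 nm. IC₅₀ by curve fit.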

[18] = tested on: Plasmodium falciparum NF54; assay: Inhibition of tubulin polymerization in asexual stage (II) Plasmodium falciparum NF54 early gametocytes at 2400 nM incubated for 24 hrs by tubulin tracker Oregon Green staining method
How it was run: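 Treatment at 600 nM for asexual parasites (~1% parasitemia, 5% hematocrit, sorbitol-synchronized rings) or 2400 nM for early gametocytes (~2% gametocytemia, 2% hematocrit, 20% I/60% II/20% III). 24 h at 37 °C, 90% N₂/5% CO₂/5% O₂, DMSO <0.1%. Stained with 250 nM Tubulin Tracker Oregon Green 488 for 30 min and Hoechst (100 nM) for 10 min. PBS-washed, imaged live by confocal microscopy. Colchicine (20 μM) positive control.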

CCNCc1cc(Cl)cc(Nc2nc3cc(F)c(F)cc3n2Cc2ccc(C(F)(F)F)cc2)c1O
Cmax [1]: 400 nM
half-life [2]: 6.3 h
Tmax [3]: 2.8 h
IC50 (Plasmodium falciparum [4]): 190 nM
Ratio IC50 [5]: 0.42
inhibition at 5 µM (Plasmodium falciparum [6]): 91%
IC50 (Plasmodium falciparum [7]): 460 nM
inhibition at 1 µM (Plasmodium falciparum [8]): 0%
remaining at 0.5 h, 1 µM [9]: 98%
remaining at 0.5 h, 1 µM [10]: > 99%
solubility kinetic at 24 h [11]: < 5 µM
Activity (Plasmodium berghei): 98%
clearance [12]: 12.6 mL/min/kg
Vd [13]: 6.9 L/kg
Vd [14]: 5.8 L/kg
AUCt [15]: 443 µmol·min/L
Activity (Hemozoin [16]): inactive
IC50 (Hemozoin [17]): 18100 nM
inhibition [18]: Active

Reference: ChEMBL document CHEMBL4834426, “Antimalarial Benzimidazole Derivatives Incorporating Phenolic Mannich Base Side Chains Inhibit Microtubule and Hemozoin Formation: Structure-Activity Relationship and In Vivo Oral Efficacy Studies” (J Med Chem, 2021)
